Test system: MS2 coat protein
Assay: apparent Kd, MS2 coat protein; higher = weaker binding; RNA-MaP array; FMN 200 µM where present
Method in brief: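 The apparent Kd comes from binding curves fitted cluster by cluster, filtered, and summarised as a median. Those curves followed SNAP-549-labelled MS2 coat protein from 0.7 or 1.5 nM, doubling to 3 µM, on Illumina sequencing-chip clusters where stalled E. coli RNA polymerase had transcribed the designs, without and then with constant ligand. The buffer was 100 mM Tris-HCl pH 7.5, 80 mM KCl, 4 mM MgCl2, BSA, DTT, yeast tRNA and Tween-20, and green signal was normalised to red-channel RNA signal and control-cluster median Fmax.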

[1] = designed as: ON switch for flavin mononucleotide, no ligand
[2] = ligand present: flavin mononucleotide, designed as: ON switch for flavin mononucleotide
[3] = designed as: OFF switch for flavin mononucleotide, no ligand
[4] = ligand present: flavin mononucleotide, designed as: OFF switch for flavin mononucleotide

Sequence | apparent Kd [1] [nM] | apparent Kd [2] [nM] | apparent Kd [3] [nM] | apparent Kd [4] [nM]
CCCAAACUUGGGCUUGGUGGUGCAUAGGAUAUCCUUGGACAUGAGGAUCACCCAUGUACAACUGUGGAGAAGGGUGCAGGACCU | 227 | 39.6 | – | –
CCCAAACUUGGGCUUGGUGGUGCAUAGGAUAUGCUUGAACAUGAGGAUCACCCAUGUACAACUGUGCAGAAGGGUGCAGGGCAA | 40.9 | 18.6 | – | –
CCCAAGUCAGGAUAUGGAACACAGAGACAUCUCUGUGCCCACCAGAAGGGACAUGAGGAUCACCCAUGUGAUGA | – | – | 64.4 | 296
CCCACGAAAGUCGAACGAUGUAGCAGAAGGACAUGAGGAUCACCCAUGUCAGCUGUAACAGCCAUGUAGGAUAUGCUACAUGGG | – | – | 6.05 | 5.77
CCCGACCUGAAGUCGAUACGGAGGAGAAGGCGCCUCCUGGGUCCACAUGAGGAUCACCCAUGUGGCGAGGAUAUCCUCAGUUUU | – | – | 11.8 | 73.7
CCCGACUAGAAGUCGAUACGGAGGAGAAGGCGCCUCCUGGGUCCACAUGAGGAUCACCCAUGUGGCGAGGAUAUCCUCAGUUUU | – | – | 10.9 | 96.6
CCCUAAUAUCGAGGAUAUGUCUAGACACAUGAGGAUCACCCAUGUAUGUGUAUAGAAGGCGAUAUUAACAGCAUGUUACAUGGG | 315 | 101 | – | –
CCCUCACAUGAGGAUCACCCAUGUCAGGAUAUCUAGUCAGAUAGUGUAGCACUAAUGAAGAGAAGGGACGUAUA | – | – | 18.2 | 23.9
CCCUCACAUGAGGAUCACCCAUGUCAGGAUAUUCGAGGCGCAAAUGCGCCAAAUGCAGGAAGAAGGGACGUGCC | – | – | 15.4 | 25.7
CCCUCACAUGAGGAUCACCCAUGUUAGGAUAUCCACCGUUGAUGGUGCCGAAUCGGUAGGAGAAGGAACAUACA | – | – | 23.2 | 54.6
CCCUCGCGAGGAUAUGCAUCCUCCCUCAUUUCUUUCACUACACAUGAGGAUCACCCAUGUAGAAGGCGCUCUCC | – | – | 49.9 | 38.6
CCGAAUGUCACAGGAUAUGGUCCGGGCACGCGACCAGAAGGGUGAUCUUACAUGAGGAUCACCCAUGUAUAGGCGUUAGGCUAC | 32.9 | 442 | – | –
CCGAAUGUCACAGGAUAUGGUCCGGGCUCGCGACCAGAAGGGUGAUCUCACAUGAGGAUCACCCAUGUGUAGGCGUUAGGCUAU | 34.1 | 260 | – | –
CCGACGAAAGUCGAACGAUGUAGCAGAAGGACAUGAGGAUCACCCAUGUCAGCUGUAACAGCCAUGUAGGAUAUGCUACAUCGA | – | – | 4.41 | 5.85
CCGACGAAAGUCGAACGAUGUAGCAGAAGGACAUGAGGAUCACCCAUGUCAGCUGUAACAGCCAUGUAGGAUAUGCUACAUCGG | – | – | 4.44 | 5.53
CCGAGAAGGACAGGAUAUGGACAUGAGGAUCACCCAUGUACAUGGGAAUAUAUACUGAAUUUUUACUAGAAGGGUUACAUAAAU | – | – | 19.3 | 14.9
CCGCAAAUGCAGGAUAUCGUAUCGGAUACGAUACGAGAAGGGCAUACAUGAGGAUCACCCAUGUGUCCUAGCGG | – | – | 16.6 | 35.2
CCGCAAAUGUAGGAUAUCGUAUCGGAUACGAUACGAGAAGGGCAUACAUGAGGAUCACCCAUGUGUCCUAGCGG | – | – | 14.6 | 15.7
CCGCCAUGAGGAUAUCCAUCUGGAUCAGACUAGAUCCUGAUGGAGAAGGGACAUGAGGAUCACCCAUGUUGCGG | – | – | 62.8 | 55.1
CCGGAAACGGGUAGCUGACAUGAGGAUCACCCAUGUGAAUCUGAGGAUAUGGAUCCUAAUUGGAUCCAGAAGGCAGUCAGCUAC | 615 | 61.4 | – | –
CCGGAAAUAGAGGAUAUCGUAUCGGAUACGAUACGAGAAGGCUAUACAUGAGGAUCACCCAUGUGUCCUACCGG | – | – | 16.4 | 40.5
CCGGAAUCCUAGGAUAUGCUAGACGAAAGUCUAGCAGAAGGAGGAACAUGAGGAUCACCCAUGUGUCCUACCGG | – | – | 18.6 | 25
CCGGACAUUCGGACAUGAGGAUCACCCAUGUAGGCGGAUUCACAGGAUAUAAGUUCGUCCGAGACUUAGAAGGGUGGCUUCCGA | 119 | 54.6 | – | –
CCGGAUAUGCAGGAUAUCGUAUCGGAAACGAUACGAGAAGGGUAUACAUGAGGAUCACCCAUGUGCCUUACCGG | – | – | 19.7 | 21.9
CCGUAGAUGGGACAGGAUAUGACUGUCGUCACAUGAGGAUCACCCAUGUCCCGGCAAUGCCACCGUUAGAAGGGUCCCGUCUCGG | 14.4 | 15 | – | –
CCGUUACAUGAGGAUCACCCAUGUGAGGAUAUGGUUCGGUACUGUCCUGUCGCGUACUCCAGAAGGCACGUGUC | – | – | 33.5 | 34.8
CCGUUGGGCUAGAAGGCUCCGGGAGGGCCGCGGAGAGGAUAUAGCACAUGAGGAUCACCCAUGUGGUAUGACCUUAUGUAAUCA | – | – | 37.4 | 82.7
CCUAAGGACACAGGAUAUAGCGUGGUGGCCGGACUCCAACAGCGAGCGGCGCUAGAAGGGUGACCACAUGAGGAUCACCCAUGU | 709 | 370 | – | –
